The source made the active and inactive calls. The rule behind the calls is not given here.
Experiments:
[1] = biological target: T1, Tubulin (Homo sapiens) (UniProt P68371+Q9H4B7+P0DPH7+P68366+Q13509+Q71U36+P04350+Q3ZCM7+P07437+P68363+Q9BQE3+Q6PEY2+Q13885+Q9BVA1+Q9BUF5); assay: Inhibition of [3H]colchicine binding to tubulin (unknown origin) at 5 uM relative to control; assay type: protein-complex assay
[2] = biological target: T1, Tubulin (Homo sapiens); assay: Inhibition of [3H]colchicine binding to tubulin (unknown origin) at 0.5 uM relative to control; assay type: protein-complex assay
[3] = biological target: Tubulin; assay: Inhibition of tubulin assembly (unknown origin); assay type: protein-complex assay, Homo sapiens
[4] = test system: OVCAR-8; assay: Antiproliferative activity against human OVCAR-8 cells; assay type: functional, cell-based
[5] = test system: NCI/ADR-RES; assay: Antiproliferative activity against human NCI/ADR-RES cells overexpressing Pgp; assay type: functional, cell-based
[6] = Resistance ratio of IC50 for antiproliferative activity against human NCI/ADR-RES cells expressing Pgp to IC50 for antiproliferative activity against human OVCAR-8 cells; assay type: functional
Summary of the method: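 Resistance ratio: IC50 in Pgp-overexpressing NCI/ADR-RES cells divided by IC50 in parental OVCAR-8 cells.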

[7] = test system: MCF7; assay: Antiproliferative activity against human MCF7 cells; assay type: functional, cell-based
[8] = test system: MCF7; assay: Antiproliferative activity against human MCF7 cells expressing TUBB3; assay type: functional, cell-based
[9] = test system: MCF7; assay: Antitumor activity against human MCF7 cells expressing TUBB3 xenografted in athymic mouse assessed as reduction in tumor growth at 10 mg/kg administered twice in a week; assay type: functional, organism-based
[10] = Toxicity in athymic mouse xenografted with human MCF7 cells expressing TUBB3 assessed as effect on body weight at 10 mg/kg administered twice in a week; assay type: organism-based; details: in vivo

Structure (SMILES) | inhibition [1] | inhibition [2] | IC50 [3] | IC50 [4] | further results
COc1ccc2c(c1)CCCN2c1nc(C)nc2c(Cc3ccccc3)c[nH]c12 | 43% | – | – | – | –
COc1ccc2c(c1)CCCN2c1nc(Cl)nc2cnn(C)c12 | 94% | 68% | 420 nM | 17 nM | IC50 [5]: 8 nM; Ratio IC50 [6]: 0.47
COc1ccc(N(C)c2nc(C)nc3ccn(C)c23)cc1 | 99% | 79% | – | – | –
COc1ccc(Nc2nc(Cl)nc3cnn(C)c23)cc1 | 7.1% | – | > 20000 nM | > 5000 nM | IC50 [5]: > 5000 nM
COc1ccc(N(C)c2nc(C)nc3c(Cc4ccccc4)cn(C)c23)cc1 | 92% | 73% | 480 nM | – | –
CC(=O)O[C@H]1C(=O)[C@@]2(C)[C@H]([C@H](OC(=O)c3ccccc3)[C@]3(O)C[C@H](OC(=O)[C@H](O)[C@@H](NC(=O)c4ccccc4)c4ccccc4)C(C)=C1C3(C)C)[C@]1(OC(C)=O)CO[C@@H]1C[C@@H]2O [PACLITAXEL] | – | – | – | 5.3 nM | EC50 [7]: 194 nM; EC50 [8]: 2070 nM; TGI [9]: Active; Activity [10]: Toxic
COc1ccc(N(C)c2nc(C)nc3cc[nH]c23)cc1 | 60% | – | 10000 nM | – | –
